Assay results: ChEMBL document CHEMBL2406936, “Highly oxygenated meroterpenoids from fruiting bodies of the mushroom Tricholoma terreum” (J Nat Prod, 2013)

Experiments:
Format in all cases: functional, cell-based
SMMC-7721 = assay: Cytotoxicity against human SMMC7721 cells after 48 hrs by MTT assay
Summary of the method: (§1)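 Cells grown in RPMI1640 or DMEM with 10% FBS at 37 °C under 5% CO2. Adherent lines (A-549, MCF-7, SMMC-7721, SW480) were allowed 12 h to attach before dosing. Suspension HL-60 cells were seeded just before dosing at an initial 1 × 10^5 cells/mL. Compounds in DMSO at 0.0625, 0.32, 1.6, 8 and 40 μmol, in triplicate, for 48 h. MTT read-out. Cisplatin and vinorelbine were the positive controls.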

MCF7 = assay: Cytotoxicity against human MCF7 cells after 48 hrs by MTT assay; summary of the method: as §1
SW480 = assay: Cytotoxicity against human SW480 cells after 48 hrs by MTT assay; summary of the method: as §1
HL-60 = assay: Cytotoxicity against human HL60 cells after 48 hrs by MTT assay; summary of the method: as §1
A549 = assay: Cytotoxicity against human A549 cells after 48 hrs by MTT assay; summary of the method: as §1

| SMILES | IC50 (SMMC-7721) [µmol] | IC50 (MCF7) [µmol] | IC50 (SW480) [µmol] | IC50 (HL-60) [µmol] | IC50 (A549) [µmol] |
| --- | --- | --- | --- | --- | --- |
| COc1cc(O)c2c(c1O)C[C@]1(C)O[C@@H]1CC[C@@]1(C)O[C@@H]1C2=O | 11.3 | 16.1 | 14.2 | 4 | 4.2 |
| COc1cc(O)c2c(c1O)C/C(C)=C\[C@@H](O)C[C@@]1(C)O[C@@H]1C2=O | 14.9 | 21 | 21.1 | 17.8 | 6.5 |
| COc1cc(O)c2c(c1O)C/C(C)=C\CC[C@@]1(C)O[C@@H]1C2=O | 24.7 | 24.6 | > 40 | 5.6 | 16.4 |
